Here are results for two compounds from ChEMBL document CHEMBL3259808, “Optimization of antitrypanosomatid agents: identification of nonmutagenic drug candidates with in vivo activity” (J Med Chem, 2014).

In data set [1] the test system is Salmonella typhimurium. The data set can be described thus: Mutagenic activity in Salmonella typhimurium TA1535 at 6 to 500 ug/plate by Ames test in presence of mouse liver S9 fraction. It counts as toxicity, organism-based. The following applies: salmonella enterica subsp. enterica serovar typhimurium. In outline: (§1)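 Plate-incorporation Ames test on minimal glucose agar with 500 μL Aroclor-treated mouse liver S9 added. DMSO solutions were tested at five consecutive 3-fold dilutions from the highest non-toxic dose, in triplicate, with a DMSO negative control. Revertants were counted manually; a compound was scored mutagenic when revertants were at least twice the negative control for two or more consecutive doses.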
For orientation: The Ames test detects mutagens through reverse mutation in bacteria.

Data set [2] concerns Salmonella typhimurium. As to the kind of experiment: Mutagenic activity in Salmonella typhimurium TA102 at 6 to 500 ug/plate by Ames test. The format is toxicity, organism-based. The following applies: salmonella enterica subsp. enterica serovar typhimurium. The gist of the method:
(§2)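 Direct plate incubation on minimal glucose agar (Vogel-Bonner E). Compound toxicity to the bacteria was checked first. DMSO solutions were tested at five consecutive 3-fold dilutions, starting from the highest non-toxic dose, in triplicate, without metabolic activation. DMSO served as negative control. Revertants were counted manually; mutagenic = revertants at least double the negative control at two or more consecutive doses.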

The subject of data set [3] is Trypanosoma cruzi. The data set can be described thus: Antitrypanosomal activity against Trypanosoma cruzi CL Brener infected in BALB/c mouse assessed as peak of maximum parasitemia at 107 umol/kg/day, po administered in cholesterol/surfactant/phosphate buffer in 19 day schedule including 5 days of dosing 2 days of resting and final 4 days of dosing measured up to 60 days relative to control. It counts as functional. In outline: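 Male BALB/c mice (n = 6/group) were infected i.p. with 10³ blood trypomastigotes. From day 6 they were dosed orally in microemulsion vehicle on a schedule of 5 days on, 2 off, 5 on, 2 off, 4 on. Controls received vehicle. Parasitemia was counted weekly in tail-vein blood for 60 days, and mortality was recorded.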

The nature of data set [4]: Stability of the compound in aqueous solution assessed as compound remaining at 1 mM at pH 7.4 after 1 hr by TLC analysis. To be noted: aqueous solution, pH 7.4; read-out: Stability. The format is physicochemical. The gist of the method: (§3)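 DMSO stocks diluted to final 1 mM in KCl·HCl pH 1.0, citrate pH 6.0, Tris·HCl pH 7.4 or borax·HCl pH 9.0 buffer. Incubated 1 h at 37 °C, then ethyl acetate extracts checked by TLC for decomposition products.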

Data set [5] is described as follows: Stability of the compound in aqueous solution assessed as compound remaining at 1 mM at pH 9 after 1 hr by TLC analysis. It counts as physicochemical. To be noted: aqueous solution, pH 9; read-out: Stability. The gist of the method: as §3
Data set [6] is described as follows: Stability of the compound in aqueous solution assessed as compound remaining at 1 mM at 37 degC after 1 hr by TLC analysis in presence of rat liver cytosolic fraction. It counts as ADME. To be noted: cytosol, 1000 µM. In outline:
(§4)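 Rat liver cytosolic (100 000g supernatant) and microsomal (100 000g pellet, washed and resuspended in Tris·HCl) fractions, fresh or stored at −80 °C; protein measured by BCA. Compound incubated with the fraction 1 h at 37 °C and analysed by TLC of extracts.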

Data set [7] in a line: Stability of the compound in eumulgin HRE 40, sodium oleate, soya phosphatidylcholine, cholesterol, and phosphate buffer at pH 7.4 at 4 degC. The format is physicochemical. In outline:
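Storage stability of the compound in vehicle V2, a microemulsion of surfactant (Eumulgin HRE 40/sodium oleate/soya phosphatidylcholine, 10%), cholesterol oil phase (10%) and pH 7.4 phosphate buffer (80%), followed over 1 week at 4 °C.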

Data set [8] is described as follows: Selectivity index, ratio of IC50 for African green monkey Vero cells to IC50 for Trypanosoma cruzi Sylvio X-10 amastigotes. The format is toxicity, cell-based. The following applies: read-out: Ratio IC50. The gist of the method: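 VERO cytotoxicity: cells exposed 48 h at 37 °C, 5% CO2 to serial dilutions from a maximum of 2000 μM (DMSO stocks; DMSO <0.1% control); growth inhibition read by MTT at 570 nm. Amastigote IC50: Sylvio X-10-infected VERO cells, five doses, infected cells counted among 300 (Giemsa), quadruplicate, three experiments, sigmoidal fit. SI = IC50 VERO / IC50 amastigote.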

Data set [9] can be described thus: Stability of the compound in aqueous solution assessed as compound remaining at 1 mM at pH 6 after 1 hr by TLC analysis. The following applies: aqueous solution, pH 6; read-out: Stability. The format is physicochemical. The gist of the method:
as §3

The test system of data set [10] is Trypanosoma cruzi. As to the kind of experiment: Antitrypanosomal activity against Trypanosoma cruzi Sylvio X-10 amastigotes infected in African green monkey Vero cells assessed as eradication of amastigotes after 5 days by Giemsa staining-based assay. The following applies: Sylvio X-10, Vero, 120 h. The format is functional, organism-based. The gist of the method:
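VERO cells in RPMI 1640 with 10% hiFCS were allowed to adhere for 24 h at 37 °C in 5% CO₂, then infected with tissue-derived trypomastigotes at 10:1. Free parasites were washed off after 24 h, and cultures were treated at five compound doses (text gives 72 h / 5 days). Cultures were methanol-fixed and Giemsa-stained, and infected cells were counted among 300. Quadruplicates were run in three independent experiments. IC50/IC90 were obtained by sigmoidal regression.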

The subject of data set [11] is Salmonella typhimurium. The data set can be described thus: Mutagenic activity in Salmonella typhimurium TA98 at 6 to 500 ug/plate by Ames test. The format is toxicity, organism-based. To be noted: salmonella enterica subsp. enterica serovar typhimurium. In outline:
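Ames plate-incorporation assay with S. typhimurium TA98 in Vogel-Bonner E minimal glucose agar. Toxicity toward the bacteria was checked first. DMSO solutions were run in triplicate at five consecutive third-dilutions, starting at the highest non-toxic dose. Positive controls were 4-nitro-o-phenylenediamine (20.0 μg/plate) and 2-aminofluorene (10.0 μg/plate); DMSO was the negative control. Revertants were counted manually. A compound was called mutagenic when revertants were at least twice the negative control at two or more consecutive doses.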

Data set [12] concerns Salmonella typhimurium. The data set can be described thus: Mutagenic activity in Salmonella typhimurium TA102 at 6 to 500 ug/plate by Ames test in presence of mouse liver S9 fraction. The format is toxicity, organism-based. To be noted: salmonella enterica subsp. enterica serovar typhimurium. In outline: as §1
A short description of data set [13]: Selectivity index, ratio of IC50 for mouse J774.1 cells to IC50 for Trypanosoma cruzi Sylvio X-10 amastigotes. It counts as toxicity. The following applies: read-out: Ratio IC50. In outline: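 J774.1 macrophages grown in DMEM with 10% heat-inactivated FCS and allowed to attach 48 h, then exposed 48 h at 37 °C to 12.5–400.0 μM. Triplicates. MTT 0.1 mg/mL for 3 h, read at 560 nm; IC50 by linear regression against the solvent control. SI = IC50 J774.1 / parasite IC50 (Sylvio X-10 amastigotes or Tulahuen 2 epimastigotes, the latter measured by A600 growth inhibition at day 5).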

The subject of data set [14] is Salmonella typhimurium. The data set can be described thus: Mutagenic activity in Salmonella typhimurium TA100 at 6 to 500 ug/plate by Ames test. To be noted: salmonella enterica subsp. enterica serovar typhimurium. The format is toxicity, organism-based. The gist of the method:
as §2

In data set [15] the test system is Trypanosoma cruzi. As to the kind of experiment: Antitrypanosomal activity against Trypanosoma cruzi Tulahuen 2 epimastigotes assessed as growth inhibition after 5 days. The following applies: Trypanosoma cruzi, Tulahuen 2, 120 h. The format is functional, organism-based. The gist of the method: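 Epimastigotes were grown axenically at 28 °C in BHI-tryptose with 5% FBS and seeded from a 5–7 day culture at 1 × 10⁶ cells/mL. Drug from a DMSO stock was added (final DMSO ≤0.4%; the control contained 0.4% DMSO). Duplicates were run. A600 was read at day 5, and % inhibition was calculated relative to day-0 and control readings. IC50 = concentration that halves the absorbance ratio.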

Another data set has as its system Mus musculus. As to the kind of experiment: Toxicity in BALB/c mouse assessed as mortality at 100 mg/kg/day, po for 14 days. The format is organism-based. Also on record: route oral. To be noted: in vivo, 336 h. The gist of the method: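 Uninfected female BALB/c mice (n = 2/group) received intragastric gavage daily for 14 days in saline/Tween 80 (4:1). They were weighed and monitored daily, then sacrificed for macroscopic necropsy of organs.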

The subject of data set [16] is Salmonella typhimurium. The data set can be described thus: Mutagenic activity in Salmonella typhimurium TA1537 at 6 to 500 ug/plate by Ames test. It counts as toxicity, organism-based. To be noted: salmonella enterica subsp. enterica serovar typhimurium. The gist of the method: as §2
The subject of data set [17] is Salmonella typhimurium. As to the kind of experiment: Mutagenic activity in Salmonella typhimurium TA1535 at 6 to 500 ug/plate by Ames test. The format is toxicity, organism-based. The following applies: salmonella enterica subsp. enterica serovar typhimurium. In outline:
as §2

Data set [18] relates to Trypanosoma cruzi. As to the kind of experiment: Antitrypanosomal activity against Trypanosoma cruzi CL Brener infected in BALB/c mouse assessed as mouse survival at 107 umol/kg/day, po administered in cholesterol/surfactant/phosphate buffer in 19 day schedule including 5 days of dosing 2 days of resting and final 4 days of dosing measured up to 60 days relative to control. It counts as functional. In outline: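 Oral gavage of infected male BALB/c mice at 50 mg/kg/day in cholesterol/surfactant/phosphate buffer pH 7.4 microemulsion, from day 6 postinfection. Schedule: 5 days dosing, 2 rest, 5 dosing, 2 rest, 4 dosing. n = 6/group, with vehicle controls. Parasitemia was read weekly in tail-vein blood for 60 days and mortality recorded.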

A short description of data set [19]: Stability of the compound in aqueous solution assessed as compound remaining at 1 mM at 37 degC after 1 hr by TLC analysis in presence of rat liver microsomal fraction. To be noted: microsomes, 1000 µM. The gist of the method: as §4
In general terms: Liver microsomes are a subcellular fraction often used to study metabolism.

The subject of data set [20] is Salmonella typhimurium. The data set can be described thus: Mutagenic activity in Salmonella typhimurium TA1537 at 6 to 500 ug/plate by Ames test in presence of mouse liver S9 fraction. To be noted: salmonella enterica subsp. enterica serovar typhimurium. It counts as toxicity, organism-based. In outline: as §1
For data set [21], the system named is Salmonella typhimurium. As to the kind of experiment: Mutagenic activity in Salmonella typhimurium TA100 at 6 to 500 ug/plate by Ames test in presence of mouse liver S9 fraction. The format is toxicity, organism-based. To be noted: salmonella enterica subsp. enterica serovar typhimurium. The gist of the method:
as §1

In data set [22] the test system is Trypanosoma cruzi. The data set can be described thus: Antitrypanosomal activity against Trypanosoma cruzi CL Brener infected in BALB/c mouse assessed as peak of maximum parasitemia at 192 umol/kg/day, po for 14 days administered in saline and tween 80 measured up to 60 days relative to control. It counts as functional. In outline: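 Male BALB/c mice (30 days old, 25–30 g, SPF) were infected i.p. with 10³ blood trypomastigotes, n = 8/group. Daily oral gavage in saline/Tween 80 (4:1) ran for 14 days from day 6 post-infection; controls received vehicle only. Parasitemia was counted weekly in tail-vein blood by hemocytometer for 60 days, and survival was recorded.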

For data set [23], the system named is Trypanosoma cruzi. The data set can be described thus: Antitrypanosomal activity against Trypanosoma cruzi CL Brener infected in BALB/c mouse assessed as mouse survival at 192 umol/kg/day, po for 14 days administered in saline and tween 80 measured up to 60 days relative to control. The format is functional.
The subject of data set [24] is Trypanosoma cruzi. The data set can be described thus: Antitrypanosomal activity against Trypanosoma cruzi Sylvio X-10 amastigotes infected in African green monkey Vero cells assessed as eradication of amastigotes after 72 hrs by Giemsa staining-based assay. To be noted: Trypanosoma cruzi, Sylvio X-10, Vero, 72 h.

Consider `Br.C=CCn1c(-c2ccc3ccccc3c2)cs\c1=N/N=C/C=C/c1ccco1`, for which the Activity entry in the data set with Salmonella typhimurium [1], in the data set with Salmonella typhimurium [2], with Salmonella typhimurium [11], in the data set with Salmonella typhimurium [12], with Salmonella typhimurium [14] and with Mus musculus was “Non-toxic” in each case. Also, the Activity result with Salmonella typhimurium [16], in the data set with Salmonella typhimurium [17], in the data set on Salmonella typhimurium [20] and in the data set with Salmonella typhimurium [21] was “Non-toxic” each time. The Time with Trypanosoma cruzi [3] worked out at 42 days. Moreover, the remaining at 1 h, 1000 µM in data set [4], in [5] and in data set [9] was greater than 95% each time. Moreover, the Stability entry in data set [6], in data set [7] and in data set [19] was “Stable” in each case. Further, the selectivity ratio was greater than 1000 in [8] and greater than 120 in data set [13]. The IC50 in the data set on Trypanosoma cruzi [10] is less than 0.21 µM; in the data set with Trypanosoma cruzi [15], 2.4 µM. Besides, the survival at 107 µmol/kg with Trypanosoma cruzi [18] turned out to be 100%.

Turning to `O=C(Cn1ccnc1[N+](=O)[O-])NCc1ccccc1` [BENZNIDAZOLE], in the data set with Trypanosoma cruzi [22], the Time amounted to 42 days. Besides, the selectivity ratio in [8] amounted to 300. The results for the IC50 in the data set with Trypanosoma cruzi [15] and in the data set with Trypanosoma cruzi [24] were 7 µM and 3.3 µM, respectively. For the same compound, the survival at 192 µmol/kg with Trypanosoma cruzi [23] stood at 100%.

Usually IC50 stands for the concentration that inhibits the measured activity by half.
